# Measured values as given in ChEMBL document CHEMBL5661979, “Pharmacological inhibition of BMK1 suppresses tumor growth through promyelocytic leukemia protein” (Cancer Cell, 2010).
# Legend:
# Type in all cases: subcellular
# [1] = target: Phosphorylase b kinase gamma catalytic chain, liver/testis isoform (Homo sapiens, UniProt P15735); assay: Inhibition of PHKg2 in human HeLa cells lysate pre incubated for 15 mins followed by ATP acyl phosphate probe addition and measured after 10 mins by LC-MS/MS analysis
# [2] = target: Macrophage-stimulating protein receptor (Homo sapiens, UniProt Q04912); assay: Inhibition of RON in human HeLa cells lysate pre incubated for 15 mins followed by ADP acyl phosphate probe addition and measured after 10 mins by LC-MS/MS analysis
# [3] = target: Peripheral plasma membrane protein CASK (Homo sapiens) (UniProt O14936); assay: Inhibition of CASK in human HeLa cells lysate at 10 uM pre incubated for 15 mins followed by ADP acyl phosphate probe addition and measured after 10 mins by LC-MS/MS analysis relative to control; conditions: time 25.0 min
# Procedure, shortened: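 KiNativ profiling in HeLa lysate (5 mg/mL total protein). Lysate incubated 15 min with inhibitor at 50, 10, 2, 0.8 or 0 μM. ATP or ADP acylphosphate probe then added (5 μM final) and reacted 10 min. Reaction stopped with urea and analysed by targeted MS, using up to four fragment ions per kinase peptide-probe conjugate. % inhibition taken against untreated lysate. Run in duplicate.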
# [4] = target: Dual specificity mitogen-activated protein kinase kinase 1 (Homo sapiens, UniProt Q02750); assay: Inhibition of MAP2K1 in human HeLa cells lysate at 50 uM pre incubated for 15 mins followed by ATP acyl phosphate probe addition and measured after 10 mins by LC-MS/MS analysis relative to control; conditions: time 25.0 min
# [5] = target: T1, Mitogen-activated protein kinase kinase kinase 7 (Homo sapiens) (UniProt O43318); assay: Inhibition of TAK1 in human HeLa cells lysate at 10 uM pre incubated for 15 mins followed by ATP acyl phosphate probe addition and measured after 10 mins by LC-MS/MS analysis relative to control; conditions: time 25.0 min
# T1 sequence (whole entry): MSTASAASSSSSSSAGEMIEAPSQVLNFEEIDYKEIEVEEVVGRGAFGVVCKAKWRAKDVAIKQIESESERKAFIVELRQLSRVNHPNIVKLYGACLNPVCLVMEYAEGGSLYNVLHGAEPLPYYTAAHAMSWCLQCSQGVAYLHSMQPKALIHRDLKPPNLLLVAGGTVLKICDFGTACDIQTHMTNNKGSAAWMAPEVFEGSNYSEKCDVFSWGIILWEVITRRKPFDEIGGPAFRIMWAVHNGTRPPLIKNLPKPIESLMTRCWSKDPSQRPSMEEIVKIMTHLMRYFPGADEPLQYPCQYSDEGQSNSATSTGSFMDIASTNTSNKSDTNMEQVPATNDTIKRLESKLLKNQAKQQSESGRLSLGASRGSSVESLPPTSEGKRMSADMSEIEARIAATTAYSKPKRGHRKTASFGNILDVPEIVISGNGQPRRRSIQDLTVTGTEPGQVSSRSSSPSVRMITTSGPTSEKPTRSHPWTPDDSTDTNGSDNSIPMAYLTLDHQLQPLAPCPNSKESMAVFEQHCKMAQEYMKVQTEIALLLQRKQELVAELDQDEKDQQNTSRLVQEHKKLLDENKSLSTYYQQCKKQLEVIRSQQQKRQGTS
# [6] = target: T2, Serine/threonine-protein kinase TAO2 (Homo sapiens) (UniProt Q9UL54); assay: Inhibition of TAO2 in human HeLa cells lysate at 10 uM pre incubated for 15 mins followed by ATP acyl phosphate probe addition and measured after 10 mins by LC-MS/MS analysis relative to control; conditions: time 25.0 min
# T2 sequence (whole entry): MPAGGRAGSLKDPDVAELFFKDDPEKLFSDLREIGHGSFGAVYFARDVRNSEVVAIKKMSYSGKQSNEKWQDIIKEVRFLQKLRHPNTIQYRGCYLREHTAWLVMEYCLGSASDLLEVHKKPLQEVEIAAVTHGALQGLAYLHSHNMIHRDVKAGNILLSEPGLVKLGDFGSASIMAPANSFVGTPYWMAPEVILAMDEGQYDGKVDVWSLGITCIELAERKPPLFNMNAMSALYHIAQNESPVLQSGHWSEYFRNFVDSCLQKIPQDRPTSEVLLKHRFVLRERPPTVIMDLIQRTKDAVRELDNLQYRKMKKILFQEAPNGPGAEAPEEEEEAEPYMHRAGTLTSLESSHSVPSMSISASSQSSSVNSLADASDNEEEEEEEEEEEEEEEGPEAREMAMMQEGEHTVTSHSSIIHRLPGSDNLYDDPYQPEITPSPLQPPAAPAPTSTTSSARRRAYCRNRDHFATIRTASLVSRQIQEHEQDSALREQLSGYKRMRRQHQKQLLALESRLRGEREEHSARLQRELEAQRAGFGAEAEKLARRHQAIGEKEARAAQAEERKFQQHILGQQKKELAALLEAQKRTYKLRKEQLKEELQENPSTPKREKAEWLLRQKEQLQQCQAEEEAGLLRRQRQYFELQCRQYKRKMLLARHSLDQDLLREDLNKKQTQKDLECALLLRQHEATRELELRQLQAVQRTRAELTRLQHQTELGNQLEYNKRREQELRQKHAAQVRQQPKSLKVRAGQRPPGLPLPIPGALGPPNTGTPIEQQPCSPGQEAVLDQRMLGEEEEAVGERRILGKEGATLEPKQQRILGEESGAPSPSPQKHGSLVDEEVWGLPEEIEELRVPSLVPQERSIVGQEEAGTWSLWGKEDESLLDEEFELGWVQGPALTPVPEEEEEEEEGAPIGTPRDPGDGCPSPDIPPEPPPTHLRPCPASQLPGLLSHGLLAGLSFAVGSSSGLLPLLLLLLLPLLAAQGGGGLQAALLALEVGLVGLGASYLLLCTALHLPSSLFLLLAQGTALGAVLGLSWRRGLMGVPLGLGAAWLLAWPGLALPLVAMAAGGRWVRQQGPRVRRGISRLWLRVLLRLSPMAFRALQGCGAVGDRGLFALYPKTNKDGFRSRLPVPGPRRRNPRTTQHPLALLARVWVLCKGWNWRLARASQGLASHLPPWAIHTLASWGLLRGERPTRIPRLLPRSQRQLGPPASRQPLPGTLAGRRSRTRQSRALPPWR
# [7] = target: RAC-alpha serine/threonine-protein kinase (Homo sapiens, UniProt P31749); assay: Inhibition of AKT1 in human HeLa cells lysate at 2 uM pre incubated for 15 mins followed by ATP acyl phosphate probe addition and measured after 10 mins by LC-MS/MS analysis relative to control; conditions: time 25.0 min
# Procedure, shortened: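 HeLa cell lysates (5 mg/mL total protein) were preincubated with inhibitor at 0, 0.8, 2, 10 or 50 μM for 15 min. ATP or ADP acylphosphate probe was then added (5 μM final) for 10 min, and reactions were stopped with urea. Up to four fragment ions per kinase probe-peptide were quantified by targeted MS. % inhibition was taken relative to untreated lysate. Run in duplicate.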
# [8] = target: Serine/threonine-protein kinase greatwall (Homo sapiens) (UniProt Q96GX5); assay: Inhibition of MASTL in human HeLa cells lysate at 2 uM pre incubated for 15 mins followed by ATP acyl phosphate probe addition and measured after 10 mins by LC-MS/MS analysis relative to control; conditions: time 25.0 min
# Sequence of Serine/threonine-protein kinase greatwall (Homo sapiens) (Q96GX5 whole entry): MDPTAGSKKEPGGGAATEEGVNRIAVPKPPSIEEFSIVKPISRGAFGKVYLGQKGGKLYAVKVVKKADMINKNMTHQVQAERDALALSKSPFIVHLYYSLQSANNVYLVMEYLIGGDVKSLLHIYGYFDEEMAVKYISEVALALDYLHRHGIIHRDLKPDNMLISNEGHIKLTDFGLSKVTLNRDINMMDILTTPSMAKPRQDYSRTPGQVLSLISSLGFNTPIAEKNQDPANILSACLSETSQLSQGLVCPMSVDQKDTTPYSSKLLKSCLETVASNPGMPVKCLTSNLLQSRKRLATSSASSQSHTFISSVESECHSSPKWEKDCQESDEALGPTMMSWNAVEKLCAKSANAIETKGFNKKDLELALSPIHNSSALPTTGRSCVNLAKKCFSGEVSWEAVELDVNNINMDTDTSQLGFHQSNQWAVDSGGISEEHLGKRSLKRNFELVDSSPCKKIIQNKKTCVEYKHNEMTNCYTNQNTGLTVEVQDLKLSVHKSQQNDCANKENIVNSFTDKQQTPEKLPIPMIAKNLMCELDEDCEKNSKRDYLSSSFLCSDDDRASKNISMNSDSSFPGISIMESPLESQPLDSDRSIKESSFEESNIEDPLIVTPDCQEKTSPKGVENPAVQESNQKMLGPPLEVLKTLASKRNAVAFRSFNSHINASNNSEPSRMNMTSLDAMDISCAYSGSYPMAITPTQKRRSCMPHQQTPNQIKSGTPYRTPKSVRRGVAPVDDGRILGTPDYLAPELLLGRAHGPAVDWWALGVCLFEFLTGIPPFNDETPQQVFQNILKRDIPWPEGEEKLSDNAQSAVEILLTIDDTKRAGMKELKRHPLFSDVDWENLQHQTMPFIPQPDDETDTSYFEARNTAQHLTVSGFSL
# Sequence of RAC-alpha serine/threonine-protein kinase (P31749 whole entry, the tested form may be a part): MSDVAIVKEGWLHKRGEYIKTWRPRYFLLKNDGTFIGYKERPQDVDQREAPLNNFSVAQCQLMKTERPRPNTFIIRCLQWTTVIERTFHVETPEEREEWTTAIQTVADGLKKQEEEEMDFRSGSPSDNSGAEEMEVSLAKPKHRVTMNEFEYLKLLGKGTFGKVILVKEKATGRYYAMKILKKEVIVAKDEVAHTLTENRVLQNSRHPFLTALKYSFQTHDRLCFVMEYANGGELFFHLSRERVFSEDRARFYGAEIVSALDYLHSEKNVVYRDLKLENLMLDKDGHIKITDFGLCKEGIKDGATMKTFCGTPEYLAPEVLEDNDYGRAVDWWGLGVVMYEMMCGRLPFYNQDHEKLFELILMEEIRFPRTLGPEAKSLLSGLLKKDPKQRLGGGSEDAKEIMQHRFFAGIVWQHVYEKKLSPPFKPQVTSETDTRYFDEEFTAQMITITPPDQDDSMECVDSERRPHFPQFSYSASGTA
# Sequence of Peripheral plasma membrane protein CASK (Homo sapiens) (O14936 whole entry, the tested form may be a part): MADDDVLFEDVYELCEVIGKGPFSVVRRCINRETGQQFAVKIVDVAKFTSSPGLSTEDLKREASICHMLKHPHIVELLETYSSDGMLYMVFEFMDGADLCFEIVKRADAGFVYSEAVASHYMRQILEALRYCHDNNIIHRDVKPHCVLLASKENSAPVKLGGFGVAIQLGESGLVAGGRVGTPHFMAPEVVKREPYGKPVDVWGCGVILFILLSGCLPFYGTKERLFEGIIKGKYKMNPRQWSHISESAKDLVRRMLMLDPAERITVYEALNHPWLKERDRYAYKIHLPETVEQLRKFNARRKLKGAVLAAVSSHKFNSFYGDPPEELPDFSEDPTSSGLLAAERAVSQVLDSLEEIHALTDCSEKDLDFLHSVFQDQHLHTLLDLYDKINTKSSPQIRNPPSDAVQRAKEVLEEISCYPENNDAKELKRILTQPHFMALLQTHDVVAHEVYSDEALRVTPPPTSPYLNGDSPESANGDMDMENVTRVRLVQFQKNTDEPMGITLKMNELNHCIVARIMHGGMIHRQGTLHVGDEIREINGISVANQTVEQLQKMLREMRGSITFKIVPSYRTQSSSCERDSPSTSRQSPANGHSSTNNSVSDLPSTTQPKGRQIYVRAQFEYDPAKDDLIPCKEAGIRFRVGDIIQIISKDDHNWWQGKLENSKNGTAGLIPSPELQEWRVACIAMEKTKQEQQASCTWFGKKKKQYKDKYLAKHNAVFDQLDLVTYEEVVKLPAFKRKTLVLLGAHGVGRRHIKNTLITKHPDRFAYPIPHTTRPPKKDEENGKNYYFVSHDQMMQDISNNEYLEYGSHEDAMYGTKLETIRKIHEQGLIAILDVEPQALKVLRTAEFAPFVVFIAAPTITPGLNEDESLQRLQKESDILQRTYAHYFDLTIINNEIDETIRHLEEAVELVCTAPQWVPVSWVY
# Sequence of Macrophage-stimulating protein receptor (Q04912 25-304 limits assumed): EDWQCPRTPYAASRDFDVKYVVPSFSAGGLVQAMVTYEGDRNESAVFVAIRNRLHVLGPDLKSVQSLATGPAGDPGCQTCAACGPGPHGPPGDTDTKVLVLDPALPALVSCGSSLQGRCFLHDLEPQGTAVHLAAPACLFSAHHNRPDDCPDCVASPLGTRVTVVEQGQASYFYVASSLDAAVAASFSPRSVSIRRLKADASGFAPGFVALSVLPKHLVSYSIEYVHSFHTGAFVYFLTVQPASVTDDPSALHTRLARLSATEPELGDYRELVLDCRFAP
# Sequence of Macrophage-stimulating protein receptor (Q04912 310-1400 limits assumed): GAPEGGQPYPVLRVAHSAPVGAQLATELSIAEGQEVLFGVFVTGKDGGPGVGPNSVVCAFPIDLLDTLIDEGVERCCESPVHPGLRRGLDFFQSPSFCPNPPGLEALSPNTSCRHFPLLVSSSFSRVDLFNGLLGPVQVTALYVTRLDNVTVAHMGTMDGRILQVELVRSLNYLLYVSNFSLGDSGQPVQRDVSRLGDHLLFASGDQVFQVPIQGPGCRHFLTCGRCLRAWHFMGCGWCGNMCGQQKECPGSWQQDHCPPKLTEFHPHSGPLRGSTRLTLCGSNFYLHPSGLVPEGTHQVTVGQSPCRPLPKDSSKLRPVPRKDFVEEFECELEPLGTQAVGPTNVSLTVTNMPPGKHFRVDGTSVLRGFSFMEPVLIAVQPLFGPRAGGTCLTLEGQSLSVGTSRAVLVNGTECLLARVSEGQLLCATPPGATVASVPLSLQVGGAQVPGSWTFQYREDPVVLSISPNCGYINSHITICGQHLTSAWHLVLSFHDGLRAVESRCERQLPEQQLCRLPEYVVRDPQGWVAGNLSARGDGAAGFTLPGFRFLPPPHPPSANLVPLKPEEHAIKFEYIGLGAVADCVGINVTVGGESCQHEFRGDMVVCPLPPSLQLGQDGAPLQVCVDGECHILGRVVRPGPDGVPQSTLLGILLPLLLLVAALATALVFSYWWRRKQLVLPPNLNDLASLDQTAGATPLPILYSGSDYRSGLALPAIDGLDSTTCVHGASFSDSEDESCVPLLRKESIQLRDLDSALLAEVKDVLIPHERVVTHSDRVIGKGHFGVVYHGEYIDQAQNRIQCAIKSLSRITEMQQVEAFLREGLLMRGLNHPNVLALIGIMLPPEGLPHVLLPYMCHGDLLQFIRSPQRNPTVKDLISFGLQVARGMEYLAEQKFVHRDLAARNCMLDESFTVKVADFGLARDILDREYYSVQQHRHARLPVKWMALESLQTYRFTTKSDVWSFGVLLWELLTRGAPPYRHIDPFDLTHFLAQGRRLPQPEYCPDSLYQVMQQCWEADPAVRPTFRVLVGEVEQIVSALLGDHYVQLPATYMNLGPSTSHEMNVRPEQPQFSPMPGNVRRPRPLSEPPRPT
# Sequence of Dual specificity mitogen-activated protein kinase kinase 1 (Q02750 whole entry): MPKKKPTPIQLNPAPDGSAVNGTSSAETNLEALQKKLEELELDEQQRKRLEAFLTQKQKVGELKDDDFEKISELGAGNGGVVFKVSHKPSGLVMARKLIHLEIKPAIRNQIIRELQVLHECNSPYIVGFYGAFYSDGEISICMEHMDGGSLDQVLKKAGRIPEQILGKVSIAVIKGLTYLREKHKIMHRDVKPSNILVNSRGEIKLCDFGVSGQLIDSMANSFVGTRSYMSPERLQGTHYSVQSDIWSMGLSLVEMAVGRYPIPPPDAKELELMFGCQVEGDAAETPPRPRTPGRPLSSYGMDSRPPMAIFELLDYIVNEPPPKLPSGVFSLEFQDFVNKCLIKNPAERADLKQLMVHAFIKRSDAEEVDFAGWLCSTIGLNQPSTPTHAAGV
# Sequence of Phosphorylase b kinase gamma catalytic chain, liver/testis isoform (P15735 whole entry, canonical isoform): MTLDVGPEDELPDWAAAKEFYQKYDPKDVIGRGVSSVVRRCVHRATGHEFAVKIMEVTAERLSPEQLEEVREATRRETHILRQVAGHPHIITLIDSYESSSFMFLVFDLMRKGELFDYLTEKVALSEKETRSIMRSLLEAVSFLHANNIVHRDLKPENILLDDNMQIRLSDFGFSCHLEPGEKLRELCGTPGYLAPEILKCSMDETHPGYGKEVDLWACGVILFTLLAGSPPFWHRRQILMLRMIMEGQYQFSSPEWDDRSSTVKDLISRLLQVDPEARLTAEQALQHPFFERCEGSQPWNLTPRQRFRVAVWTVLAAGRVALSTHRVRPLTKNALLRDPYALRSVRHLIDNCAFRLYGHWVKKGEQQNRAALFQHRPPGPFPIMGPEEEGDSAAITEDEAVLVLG
smiles,measurement,setting,value
CCOc1cc(N2CCC(O)CC2)ccc1Nc1ncc2c(n1)N(C)c1ccccc1C(=O)N2C,IC50,[1],> 50 µM
same,IC50,[2],> 50 µM
same,inhibition,[3],-8.1%
same,inhibition,[4],-7.3%
same,inhibition,[5],21.2%
same,inhibition,[6],3.3%
same,inhibition,[7],-6.9%
same,inhibition,[8],8.1%
